Assays:
[1] = molecular target: T1, Nonstructural protein 5A (Hepatitis C virus) (UniProt Q5L478); assay: Potency index, ratio of ombitasvir IC50 to compound IC50 for inhibition of NS5A in HCV genotype 3a infected in human HuH7 replicon cells expressing HCV genotype 1b chimeric replicon; assay type: cell-based; conditions: Hepatitis C virus subtype 3a
T1 sequence (whole entry): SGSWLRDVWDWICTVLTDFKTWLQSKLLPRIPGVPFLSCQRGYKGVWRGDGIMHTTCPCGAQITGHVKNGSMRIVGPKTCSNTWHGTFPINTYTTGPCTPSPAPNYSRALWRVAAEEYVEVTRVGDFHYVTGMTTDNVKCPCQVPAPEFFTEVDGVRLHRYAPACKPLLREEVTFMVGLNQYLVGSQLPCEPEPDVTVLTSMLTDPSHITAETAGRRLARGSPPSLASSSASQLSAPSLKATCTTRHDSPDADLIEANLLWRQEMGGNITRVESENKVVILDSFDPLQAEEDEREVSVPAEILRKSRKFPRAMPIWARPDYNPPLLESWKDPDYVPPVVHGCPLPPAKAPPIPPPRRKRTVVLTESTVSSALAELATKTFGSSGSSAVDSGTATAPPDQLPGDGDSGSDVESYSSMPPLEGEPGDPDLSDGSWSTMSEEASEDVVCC

[2] = molecular target: T1, Nonstructural protein 5A (Hepatitis C virus); assay: Potency index, ratio of ombitasvir IC50 to compound IC50 for inhibition of NS5A in HCV genotype 6a infected in human HuH7 replicon cells expressing HCV genotype 1b chimeric replicon; assay type: cell-based; conditions: Hepatitis C virus subtype 6a
[3] = Metabolic stability in mouse liver microsomes assessed as parent compound remaining at 0.2 uM preincubated for 5 mins followed by NADPH addition measured up to 60 mins by UPLC-MS/MS analysis; assay type: ADME, microsome; conditions: read-out: Stability
Outline: (§1)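 Pooled mouse, rat or human liver microsomes 0.2 mg/mL with 1 mM NADPH, 5 mM MgCl2, 100 mM potassium phosphate pH 7.4 and 0.2 µM compound; 5-min preincubation at 37 °C, NADPH start, sampled at 5, 15, 30, 60 min; ice-cold acetonitrile stop; UPLC-MS/MS; percent parent remaining at 60 min.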

[4] = Metabolic stability in rat liver microsomes assessed as parent compound remaining at 0.2 uM preincubated for 5 mins followed by NADPH addition measured up to 60 mins by UPLC-MS/MS analysis; assay type: ADME, microsome; conditions: read-out: Stability; outline: as §1
[5] = Metabolic stability in human liver microsomes assessed as parent compound remaining at 0.2 uM preincubated for 5 mins followed by NADPH addition measured up to 60 mins by UPLC-MS/MS analysis; assay type: ADME, microsome; conditions: read-out: Stability; outline: as §1
[6] = Tmax in mouse at 10 mg/kg, ig administered as single dose by UPLC-MS/MS analysis; assay type: ADME, organism-based; conditions: in vivo, po
Outline: (§2)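 Adult male mice (12 h light-dark, 22 °C, 55% humidity) fasted 12 h with free water, then given a single 10 mg/kg intragastric dose; plasma concentrations by UPLC-MS/MS; PK parameters calculated by software.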

[7] = Cmax in mouse at 10 mg/kg, ig administered as single dose by UPLC-MS/MS analysis; assay type: ADME, organism-based; design: dose 10 mg/kg, route intragastric; conditions: in vivo, po; outline: as §2
[8] = Half life in mouse at 10 mg/kg, ig administered as single dose by UPLC-MS/MS analysis; assay type: ADME, organism-based; conditions: in vivo, po; outline: as §2
[9] = AUC (0 to t) in mouse at 10 mg/kg, ig administered as single dose by UPLC-MS/MS analysis; assay type: ADME, organism-based; conditions: in vivo, po; outline: as §2

Row | SMILES | Ratio IC50 [1] | Ratio IC50 [2] | remaining at 1 h, 0.2 µM [3] [%] | remaining at 1 h, 0.2 µM [4] [%] | remaining at 1 h, 0.2 µM [5] [%] | Tmax [6] [h] | Cmax [7] [ng/mL] | half-life [8] [h] | AUC(0-t) [9] [ng·h/mL]
1 | COC(=O)N[C@H](C(=O)N1CCC[C@H]1C(=O)Nc1ccc([C@@H]2CC[C@@H](c3ccc(NC(=O)[C@@H]4CCCN4C(=O)[C@@H](NC(=O)OC)C(C)C)cc3)N2c2ccc([Si](C)(C)C(C)(C)C)cc2)cc1)C(C)C | 7.2 | 3.7 | 92.1 | 87 | 84.3 | 3 | 211 | 34.7 | 3520
2 | COC(=O)N[C@H](C(=O)N1CCC[C@H]1C(=O)Nc1ccc([C@@H]2CC[C@@H](c3ccc(NC(=O)[C@@H]4CCCN4C(=O)[C@@H](NC(=O)OC)C(C)C)cc3)N2c2ccc([Si](C)(C)C)cc2)cc1)C(C)C | 2.3 | 2.4 | 93.3 | 101 | 99.2 | 3 | 262 | 8.8 | 2910
